Results on two compounds are retold here after ChEMBL document CHEMBL5696442, “Discovery of type II inhibitors of TGFβ-activated kinase 1 (TAK1) and mitogen-activated protein kinase kinase kinase kinase 2 (MAP4K2)” (J Med Chem, 2015).

Experiment [1] addresses T1, Mitogen-activated protein kinase kinase kinase kinase 4 (Homo sapiens, UniProt O95819). The experiment is described as follows: Inhibition of ZC1/HGK Lys1 labeling site in human A-375 cells at 0.05 uM by KiNativ Profiling analysis relative to control. The class given is cell-based.
For a further experiment, the target named is Ephrin type-B receptor 4 (Homo sapiens, UniProt P54760). The experiment can be described thus: Inhibition of EphB4 (unknown origin) ACT labeling site by KiNativ Profiling analysis.
Experiment [2] addresses T2, Serine/threonine-protein kinase Nek8 (Homo sapiens) (UniProt Q86SG6).
T2 sequence (whole entry): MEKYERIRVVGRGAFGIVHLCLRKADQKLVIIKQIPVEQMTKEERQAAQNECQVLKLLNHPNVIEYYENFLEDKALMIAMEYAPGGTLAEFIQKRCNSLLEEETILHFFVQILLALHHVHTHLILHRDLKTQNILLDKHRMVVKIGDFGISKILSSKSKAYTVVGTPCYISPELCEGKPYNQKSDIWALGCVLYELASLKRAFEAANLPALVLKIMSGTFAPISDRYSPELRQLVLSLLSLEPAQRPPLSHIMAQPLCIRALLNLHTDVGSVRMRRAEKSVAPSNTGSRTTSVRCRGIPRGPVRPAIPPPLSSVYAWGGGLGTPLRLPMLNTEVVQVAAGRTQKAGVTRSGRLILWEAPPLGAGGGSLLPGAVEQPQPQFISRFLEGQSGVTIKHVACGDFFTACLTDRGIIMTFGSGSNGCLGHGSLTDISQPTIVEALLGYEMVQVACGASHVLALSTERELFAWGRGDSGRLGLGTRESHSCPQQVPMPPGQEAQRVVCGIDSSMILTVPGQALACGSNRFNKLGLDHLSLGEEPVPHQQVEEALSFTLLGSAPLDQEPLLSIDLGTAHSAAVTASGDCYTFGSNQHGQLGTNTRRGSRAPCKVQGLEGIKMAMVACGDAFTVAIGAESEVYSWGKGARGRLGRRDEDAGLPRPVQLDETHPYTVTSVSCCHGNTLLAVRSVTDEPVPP
The experiment is described as follows: Inhibition of NEK8 Lys2 labeling site in human A-375 cells at 0.05 uM by KiNativ Profiling analysis relative to control. The experiment is classed as cell-based.

Experiment [3] deals with T1, Mitogen-activated protein kinase kinase kinase kinase 4. The experiment can be described thus: Inhibition of ZC1/HGK Lys2 labeling site in human A-375 cells at 0.5 uM by KiNativ Profiling analysis relative to control. The experiment is classed as cell-based.
Experiment [4] has as its target Serine/threonine-protein kinase WNK2 (Homo sapiens) (UniProt Q9Y3S1). The experiment is described as follows: Inhibition of Wnk2 ACT labeling site in human A-375 cells at 0.5 uM by KiNativ Profiling analysis relative to control. The class given is cell-based.
The target in experiment [5] is T3, Serine/threonine-protein kinase TBK1 (Homo sapiens) (UniProt Q9UHD2).
T3 sequence (whole entry): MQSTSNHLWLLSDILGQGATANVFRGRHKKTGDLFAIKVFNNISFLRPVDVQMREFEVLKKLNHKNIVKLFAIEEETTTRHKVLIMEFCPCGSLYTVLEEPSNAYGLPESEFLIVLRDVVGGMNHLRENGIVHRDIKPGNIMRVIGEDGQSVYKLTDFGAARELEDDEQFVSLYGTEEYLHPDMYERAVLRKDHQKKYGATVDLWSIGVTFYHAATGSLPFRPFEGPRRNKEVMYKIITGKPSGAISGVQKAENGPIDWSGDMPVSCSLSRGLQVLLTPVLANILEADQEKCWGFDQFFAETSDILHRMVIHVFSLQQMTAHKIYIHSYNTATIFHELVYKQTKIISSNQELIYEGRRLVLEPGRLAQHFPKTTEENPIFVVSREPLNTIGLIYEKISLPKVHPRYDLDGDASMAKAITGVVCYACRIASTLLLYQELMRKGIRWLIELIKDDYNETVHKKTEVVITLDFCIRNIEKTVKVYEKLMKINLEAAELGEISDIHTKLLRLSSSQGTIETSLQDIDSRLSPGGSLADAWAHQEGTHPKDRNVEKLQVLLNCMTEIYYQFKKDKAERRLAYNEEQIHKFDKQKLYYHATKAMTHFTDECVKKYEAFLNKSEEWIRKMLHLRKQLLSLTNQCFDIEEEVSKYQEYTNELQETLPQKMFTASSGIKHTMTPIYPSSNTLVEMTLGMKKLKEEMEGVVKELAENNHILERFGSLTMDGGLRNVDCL
The experiment can be described thus: Inhibition of TBK1 Lys1 labeling site in human A-375 cells at 0.5 uM by KiNativ Profiling analysis relative to control. The class given is cell-based.

The target in experiment [6] is Cyclin-dependent kinase 4 (Homo sapiens) (UniProt P11802). The experiment can be described thus: Inhibition of CDK4 Lys2 labeling site in human A-375 cells at 5 uM by KiNativ Profiling analysis relative to control. The class given is cell-based. In outline:
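Live A375 melanoma cells were treated with compound at 5 or 0.5 μM. The cells were then lysed, and the lysates were labeled with a lysine-reactive ATP or ADP-biotin acyl probe (KiNativ). Inhibition is the compound's protection of each kinase labeling-site peptide from probe labeling, relative to untreated control.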

The target in experiment [7] is T4, Serine/threonine-protein kinase Nek9 (Homo sapiens) (UniProt Q8TD19).
T4 sequence (whole entry): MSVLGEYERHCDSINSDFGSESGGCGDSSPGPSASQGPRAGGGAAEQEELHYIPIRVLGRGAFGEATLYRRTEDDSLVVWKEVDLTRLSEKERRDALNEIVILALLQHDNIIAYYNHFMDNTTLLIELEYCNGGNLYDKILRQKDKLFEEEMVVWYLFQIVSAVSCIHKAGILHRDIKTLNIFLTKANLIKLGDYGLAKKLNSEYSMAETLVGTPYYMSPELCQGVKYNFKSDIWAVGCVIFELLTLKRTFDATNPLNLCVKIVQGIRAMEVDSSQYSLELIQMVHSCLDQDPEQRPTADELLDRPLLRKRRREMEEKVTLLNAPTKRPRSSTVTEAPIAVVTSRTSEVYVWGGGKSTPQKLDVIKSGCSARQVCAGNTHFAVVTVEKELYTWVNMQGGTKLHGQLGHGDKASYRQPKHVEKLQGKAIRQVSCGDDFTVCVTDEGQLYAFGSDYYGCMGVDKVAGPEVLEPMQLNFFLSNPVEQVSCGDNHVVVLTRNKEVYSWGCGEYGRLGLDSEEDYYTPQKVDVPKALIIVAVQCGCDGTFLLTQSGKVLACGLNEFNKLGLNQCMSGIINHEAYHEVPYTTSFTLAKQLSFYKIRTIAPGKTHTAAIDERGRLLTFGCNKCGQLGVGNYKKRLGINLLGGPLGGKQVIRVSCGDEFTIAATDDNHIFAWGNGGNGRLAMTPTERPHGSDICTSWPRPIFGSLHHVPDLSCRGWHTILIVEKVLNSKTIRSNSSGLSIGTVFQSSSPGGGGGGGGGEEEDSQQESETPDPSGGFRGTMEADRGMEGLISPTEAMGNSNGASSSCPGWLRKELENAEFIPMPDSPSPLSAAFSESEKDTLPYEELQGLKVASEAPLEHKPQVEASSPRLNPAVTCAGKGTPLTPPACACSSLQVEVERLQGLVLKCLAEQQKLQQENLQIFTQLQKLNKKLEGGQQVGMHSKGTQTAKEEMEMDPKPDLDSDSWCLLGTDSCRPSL
The experiment can be described thus: Inhibition of NEK9 Lys2 labeling site in human A-375 cells at 0.05 uM by KiNativ Profiling analysis relative to control. The class given is cell-based.

T1 sequence (O95819 2-1239 limits assumed): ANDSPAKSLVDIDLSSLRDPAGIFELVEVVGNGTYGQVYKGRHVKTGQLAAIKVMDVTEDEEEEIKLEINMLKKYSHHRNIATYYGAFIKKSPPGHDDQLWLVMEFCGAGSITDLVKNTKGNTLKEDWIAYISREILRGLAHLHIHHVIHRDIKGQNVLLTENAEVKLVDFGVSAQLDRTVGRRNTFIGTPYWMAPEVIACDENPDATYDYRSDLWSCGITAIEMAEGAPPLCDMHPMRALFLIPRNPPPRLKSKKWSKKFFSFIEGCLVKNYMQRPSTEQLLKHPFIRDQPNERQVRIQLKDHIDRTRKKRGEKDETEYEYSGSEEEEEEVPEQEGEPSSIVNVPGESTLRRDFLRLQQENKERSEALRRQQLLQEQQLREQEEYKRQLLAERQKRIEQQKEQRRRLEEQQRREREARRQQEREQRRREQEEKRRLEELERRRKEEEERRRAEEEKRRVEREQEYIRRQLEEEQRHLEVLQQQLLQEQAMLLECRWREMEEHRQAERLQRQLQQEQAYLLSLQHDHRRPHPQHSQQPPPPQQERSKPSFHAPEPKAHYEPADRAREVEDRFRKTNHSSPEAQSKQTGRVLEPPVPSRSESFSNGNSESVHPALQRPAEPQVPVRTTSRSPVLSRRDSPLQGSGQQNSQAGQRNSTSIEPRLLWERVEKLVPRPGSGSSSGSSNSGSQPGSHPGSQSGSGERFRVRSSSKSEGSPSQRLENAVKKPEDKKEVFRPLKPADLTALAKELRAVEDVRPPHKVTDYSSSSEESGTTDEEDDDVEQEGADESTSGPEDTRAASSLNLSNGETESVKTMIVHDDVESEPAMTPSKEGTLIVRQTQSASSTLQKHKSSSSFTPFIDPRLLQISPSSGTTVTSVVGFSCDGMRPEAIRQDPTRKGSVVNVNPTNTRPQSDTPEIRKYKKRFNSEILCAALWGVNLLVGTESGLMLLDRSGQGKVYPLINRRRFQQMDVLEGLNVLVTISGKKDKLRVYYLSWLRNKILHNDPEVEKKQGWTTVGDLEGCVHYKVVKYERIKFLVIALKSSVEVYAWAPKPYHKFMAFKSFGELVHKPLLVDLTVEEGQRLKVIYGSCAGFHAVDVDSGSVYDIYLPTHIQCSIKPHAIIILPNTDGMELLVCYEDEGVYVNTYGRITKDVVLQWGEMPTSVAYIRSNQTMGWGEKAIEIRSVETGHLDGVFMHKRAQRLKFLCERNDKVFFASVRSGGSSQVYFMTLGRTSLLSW
Chain of Ephrin type-B receptor 4 (P54760 whole entry): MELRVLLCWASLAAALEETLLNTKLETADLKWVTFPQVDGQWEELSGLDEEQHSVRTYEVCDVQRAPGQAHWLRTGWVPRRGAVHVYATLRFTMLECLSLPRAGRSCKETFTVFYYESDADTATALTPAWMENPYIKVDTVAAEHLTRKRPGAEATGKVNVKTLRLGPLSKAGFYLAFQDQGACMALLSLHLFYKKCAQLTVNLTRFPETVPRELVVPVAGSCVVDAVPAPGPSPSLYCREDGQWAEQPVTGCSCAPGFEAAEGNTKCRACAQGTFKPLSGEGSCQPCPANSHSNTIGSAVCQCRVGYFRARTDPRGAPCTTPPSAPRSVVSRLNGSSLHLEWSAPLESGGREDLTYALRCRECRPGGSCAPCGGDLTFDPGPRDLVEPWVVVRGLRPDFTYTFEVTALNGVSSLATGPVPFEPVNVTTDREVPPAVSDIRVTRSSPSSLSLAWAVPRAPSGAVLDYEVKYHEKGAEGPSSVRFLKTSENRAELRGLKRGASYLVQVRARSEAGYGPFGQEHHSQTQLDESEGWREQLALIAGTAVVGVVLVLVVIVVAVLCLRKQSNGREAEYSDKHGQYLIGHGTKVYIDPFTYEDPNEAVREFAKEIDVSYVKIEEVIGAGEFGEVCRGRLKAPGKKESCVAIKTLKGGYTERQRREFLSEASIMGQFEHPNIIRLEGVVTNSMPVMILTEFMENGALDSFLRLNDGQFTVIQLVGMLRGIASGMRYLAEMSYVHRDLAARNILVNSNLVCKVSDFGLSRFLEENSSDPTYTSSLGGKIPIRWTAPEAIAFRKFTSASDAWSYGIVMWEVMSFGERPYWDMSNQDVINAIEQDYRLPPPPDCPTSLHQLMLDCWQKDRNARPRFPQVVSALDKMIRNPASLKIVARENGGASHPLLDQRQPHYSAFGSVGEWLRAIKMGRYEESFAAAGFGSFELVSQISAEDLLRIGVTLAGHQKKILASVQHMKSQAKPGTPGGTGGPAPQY
Chain of Cyclin-dependent kinase 4 (Homo sapiens) (P11802 whole entry): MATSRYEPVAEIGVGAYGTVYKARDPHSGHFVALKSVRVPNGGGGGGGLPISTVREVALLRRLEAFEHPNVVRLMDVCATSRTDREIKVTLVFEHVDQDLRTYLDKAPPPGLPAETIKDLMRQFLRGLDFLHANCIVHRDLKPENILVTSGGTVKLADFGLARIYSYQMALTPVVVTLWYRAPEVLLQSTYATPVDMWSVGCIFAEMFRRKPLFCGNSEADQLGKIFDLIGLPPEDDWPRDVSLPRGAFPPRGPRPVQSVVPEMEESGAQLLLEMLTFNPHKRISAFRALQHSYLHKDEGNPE
Chain of Serine/threonine-protein kinase WNK2 (Homo sapiens) (Q9Y3S1 whole entry): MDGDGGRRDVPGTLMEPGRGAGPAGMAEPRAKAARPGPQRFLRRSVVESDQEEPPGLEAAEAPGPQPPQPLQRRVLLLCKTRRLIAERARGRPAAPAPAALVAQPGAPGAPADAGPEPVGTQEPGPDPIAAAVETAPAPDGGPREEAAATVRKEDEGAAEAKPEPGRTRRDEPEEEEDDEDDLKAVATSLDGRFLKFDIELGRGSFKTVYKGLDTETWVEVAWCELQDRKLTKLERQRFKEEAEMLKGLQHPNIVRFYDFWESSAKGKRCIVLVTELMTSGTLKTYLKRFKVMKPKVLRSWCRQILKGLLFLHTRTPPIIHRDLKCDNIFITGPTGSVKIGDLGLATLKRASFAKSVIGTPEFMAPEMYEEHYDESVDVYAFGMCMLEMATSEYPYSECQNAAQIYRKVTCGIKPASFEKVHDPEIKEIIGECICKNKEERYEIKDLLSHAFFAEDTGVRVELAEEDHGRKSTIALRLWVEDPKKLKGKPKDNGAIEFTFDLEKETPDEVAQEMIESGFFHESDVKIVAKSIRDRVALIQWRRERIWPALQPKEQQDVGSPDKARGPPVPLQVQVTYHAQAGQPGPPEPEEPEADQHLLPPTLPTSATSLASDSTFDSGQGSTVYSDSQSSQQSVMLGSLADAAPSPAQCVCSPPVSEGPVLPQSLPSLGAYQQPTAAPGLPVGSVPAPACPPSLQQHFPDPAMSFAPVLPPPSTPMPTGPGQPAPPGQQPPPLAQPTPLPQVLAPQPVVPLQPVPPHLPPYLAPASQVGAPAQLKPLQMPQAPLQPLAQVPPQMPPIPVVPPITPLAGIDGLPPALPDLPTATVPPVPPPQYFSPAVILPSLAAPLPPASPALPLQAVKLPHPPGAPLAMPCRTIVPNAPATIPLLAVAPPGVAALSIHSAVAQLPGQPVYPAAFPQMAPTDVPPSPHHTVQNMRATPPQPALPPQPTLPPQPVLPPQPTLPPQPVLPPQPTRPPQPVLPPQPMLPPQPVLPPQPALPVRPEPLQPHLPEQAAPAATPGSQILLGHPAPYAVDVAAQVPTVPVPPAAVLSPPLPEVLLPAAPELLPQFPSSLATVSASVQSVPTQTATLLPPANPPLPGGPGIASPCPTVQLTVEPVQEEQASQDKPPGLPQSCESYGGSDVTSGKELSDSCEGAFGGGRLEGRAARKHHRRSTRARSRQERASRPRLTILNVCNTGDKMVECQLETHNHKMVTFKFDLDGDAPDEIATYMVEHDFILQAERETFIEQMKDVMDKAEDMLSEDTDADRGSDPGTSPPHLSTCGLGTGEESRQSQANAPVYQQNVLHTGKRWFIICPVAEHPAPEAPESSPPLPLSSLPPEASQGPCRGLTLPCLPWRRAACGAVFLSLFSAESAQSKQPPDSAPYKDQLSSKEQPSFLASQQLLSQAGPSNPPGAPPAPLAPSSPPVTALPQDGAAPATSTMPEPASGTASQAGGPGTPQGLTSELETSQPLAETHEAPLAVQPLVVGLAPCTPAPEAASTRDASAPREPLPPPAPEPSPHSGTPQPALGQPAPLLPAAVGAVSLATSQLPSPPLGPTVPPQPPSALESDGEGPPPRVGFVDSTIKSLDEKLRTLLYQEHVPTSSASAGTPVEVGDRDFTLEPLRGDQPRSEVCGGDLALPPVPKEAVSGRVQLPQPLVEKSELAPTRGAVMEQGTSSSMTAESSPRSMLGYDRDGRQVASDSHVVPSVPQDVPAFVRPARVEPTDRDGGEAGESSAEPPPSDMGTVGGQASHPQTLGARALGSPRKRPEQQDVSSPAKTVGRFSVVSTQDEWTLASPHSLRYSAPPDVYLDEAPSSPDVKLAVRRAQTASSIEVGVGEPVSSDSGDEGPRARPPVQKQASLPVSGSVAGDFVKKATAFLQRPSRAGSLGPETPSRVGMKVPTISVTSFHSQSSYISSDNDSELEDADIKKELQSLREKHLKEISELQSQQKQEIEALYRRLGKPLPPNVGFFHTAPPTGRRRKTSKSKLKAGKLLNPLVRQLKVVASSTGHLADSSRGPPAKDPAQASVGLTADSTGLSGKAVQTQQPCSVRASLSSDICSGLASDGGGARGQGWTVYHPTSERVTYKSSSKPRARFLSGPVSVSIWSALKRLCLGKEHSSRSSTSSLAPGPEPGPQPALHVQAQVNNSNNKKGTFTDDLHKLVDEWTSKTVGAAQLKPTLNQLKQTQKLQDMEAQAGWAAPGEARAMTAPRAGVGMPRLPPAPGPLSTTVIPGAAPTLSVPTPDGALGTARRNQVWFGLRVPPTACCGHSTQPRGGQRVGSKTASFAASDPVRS

In the case of `CCN1CCN(Cc2ccc(NC(=O)c3ccc(C)c(/C=C/c4cnc5[nH]ccc5c4OC)c3)cc2C(F)(F)F)CC1`, the inhibition (commonly the relative decrease from the control value, in per cent) was 43.4% in experiment [1]; -9.3% in experiment [2]; 48.1% in experiment [3]; 6.9% in experiment [4]; 28.7% in experiment [5]; 6.7% in experiment [6]. In experiment [7], the inhibition amounted to 2%. The IC50 (in general, the midpoint of a concentration-inhibition curve) against Ephrin type-B receptor 4 came out at 54 nM.
`CCN1CCN(Cc2ccc(NC(=O)c3ccc(C)c(Oc4ccnc5[nH]ccc45)c3)cc2C(F)(F)F)CC1`: the inhibition in experiment [1] is 42.1%; in experiment [2], -1.6%; in experiment [3], 70.8%; in experiment [4], 3.9%; in experiment [5], 17.1%; in experiment [6], 2.9%. Moreover, in experiment [7], the inhibition came to 4.2%. Moreover, the half-inhibitory concentration (IC50) at Ephrin type-B receptor 4 was determined as 999 nM.
